ChEMBL document CHEMBL1132280, “Discovery of potent and selective SH2 inhibitors of the tyrosine kinase ZAP-70” (J Med Chem, 1999)

Experiments:
Parameters in all cases: species or system Escherichia coli
[1] = biological target: Growth factor receptor-bound protein 2 (Homo sapiens, UniProt P62993); experiment: Binding affinity against Growth factor receptor bound protein 2
Method in brief: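 Fluorescence polarization competition assay using human Grb2 SH2 (residues 55–152), expressed in E. coli BL21(DE3) and purified on phosphotyrosine-agarose. Compounds were serially diluted 1:2 across 1000–0.04 μM in 20 mM phosphate pH 7.4 with 100 mM NaCl, 10 mM DTT, 4% DMSO, 1 mM EDTA and 0.1% bovine γ-globulin. They were added to 1.25 µM protein premixed with 20 nM fluorescein-labelled peptide (ex 485/em 530 nm). IC50 was taken from percent tracer bound relative to vehicle, as the mean of ≥3 experiments.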

[2] = biological target: Proto-oncogene tyrosine-protein kinase Src (Homo sapiens, UniProt P12931); experiment: Binding affinity against Src SH2 domain
[3] = biological target: Tyrosine-protein kinase SYK (Homo sapiens, UniProt P43405); experiment: Binding affinity against Syk protein tyrosine kinase SH2 domain

Chain of Growth factor receptor-bound protein 2 (P62993 whole entry, the tested form may be a part): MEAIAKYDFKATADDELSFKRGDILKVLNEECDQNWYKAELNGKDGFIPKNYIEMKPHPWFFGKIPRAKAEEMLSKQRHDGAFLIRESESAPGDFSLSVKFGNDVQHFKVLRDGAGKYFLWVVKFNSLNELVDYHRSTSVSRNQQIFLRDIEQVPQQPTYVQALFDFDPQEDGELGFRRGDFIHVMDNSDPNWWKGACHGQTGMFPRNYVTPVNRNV
Chain of Proto-oncogene tyrosine-protein kinase Src (P12931 2-536 limits assumed): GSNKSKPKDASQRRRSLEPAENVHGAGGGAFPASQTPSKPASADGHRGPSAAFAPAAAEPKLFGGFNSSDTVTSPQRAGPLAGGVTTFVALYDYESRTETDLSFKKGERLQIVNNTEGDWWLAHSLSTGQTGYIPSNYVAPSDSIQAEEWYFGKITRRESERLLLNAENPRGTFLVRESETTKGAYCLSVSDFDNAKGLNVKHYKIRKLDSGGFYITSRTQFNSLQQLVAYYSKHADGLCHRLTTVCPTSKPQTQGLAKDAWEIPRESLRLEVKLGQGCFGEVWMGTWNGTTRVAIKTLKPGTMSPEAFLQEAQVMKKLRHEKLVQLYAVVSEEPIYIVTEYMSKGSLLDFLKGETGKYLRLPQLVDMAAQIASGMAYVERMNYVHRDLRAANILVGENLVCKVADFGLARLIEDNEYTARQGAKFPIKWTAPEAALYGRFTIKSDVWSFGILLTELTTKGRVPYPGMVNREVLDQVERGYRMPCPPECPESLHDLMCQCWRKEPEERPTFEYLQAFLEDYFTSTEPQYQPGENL

Row | SMILES | IC50 [1] | IC50 [2] | IC50 [3]
1 | CC(=O)N[C@@H](Cc1ccc(OP(=O)(O)O)cc1)C(=O)N[C@@H](C)c1nc(Cc2ccc(C(F)(F)F)cc2)no1 | > 500 µM | 210 µM | > 500 µM
2 | CC(=O)N[C@@H](Cc1ccc(OP(=O)(O)O)cc1)C(=O)N[C@@H](C)c1nc(Cc2cccc(Cl)c2)no1 | – | 68 µM | > 500 µM
3 | CC(=O)N[C@@H](Cc1ccc(OP(=O)(O)O)cc1)C(=O)N[C@@H](C)c1nc(Cc2cccc(C(F)(F)F)c2)no1 | – | 115 µM | > 500 µM
4 | CC(=O)N[C@@H](Cc1ccc(OP(=O)(O)O)cc1)C(=O)N[C@@H](CCC(N)=O)c1nc(Cc2ccc(C)cc2)no1 | – | 292 µM | > 500 µM
5 | CC(=O)N[C@@H](Cc1ccc(OP(=O)(O)O)cc1)C(=O)N[C@@H](CCC(N)=O)c1nc(Cc2ccc(C(C)C)cc2)no1 | – | 96 µM | > 500 µM
6 | C[C@H](NC(=O)[C@H](Cc1ccc(OP(=O)(O)O)cc1)NC(=O)Cc1ccccc1)c1nc(Cc2ccc(C(F)(F)F)cc2)no1 | – | 123 µM | > 500 µM
7 | C[C@H](NC(=O)[C@H](Cc1ccc(OP(=O)(O)O)cc1)NC(=O)Cc1c[nH]c2ccccc12)c1nc(Cc2ccc(C(F)(F)F)cc2)no1 | – | 62 µM | 433 µM
8 | CC(=O)N[C@@H](Cc1ccc(OP(=O)(O)O)cc1)C(=O)N[C@@H](C)c1nc(Cc2ccc(Cl)c(Br)c2)no1 | – | 45 µM | > 500 µM
9 | COc1ccc(CC(=O)N[C@@H](Cc2ccc(OP(=O)(O)O)cc2)C(=O)N[C@@H](C)c2nc(Cc3ccc(C(F)(F)F)cc3)no2)cc1 | – | 87 µM | > 500 µM
10 | CC(=O)N[C@@H](Cc1ccc(OP(=O)(O)O)cc1)C(=O)N[C@@H](CO)c1nc(Cc2ccc(I)cc2)no1 | – | 37 µM | 452 µM
11 | CC(=O)N[C@@H](Cc1ccc(OP(=O)(O)O)cc1)C(=O)N[C@@H](CO)c1nc(Cc2ccc(Br)cc2)no1 | – | 32 µM | > 500 µM
12 | CC(=O)N[C@@H](Cc1ccc(OP(=O)(O)O)cc1)C(=O)N[C@@H](CC(N)=O)c1nc(Cc2ccc(C(F)(F)F)cc2)no1 | – | > 500 µM | > 500 µM
13 | CC(=O)N[C@@H](Cc1ccc(OP(=O)(O)O)cc1)C(=O)N[C@@H](CO)c1nc(Cc2ccc(Cl)cc2)no1 | – | 149 µM | > 500 µM
14 | CC(=O)N[C@@H](Cc1ccc(OP(=O)(O)O)cc1)C(=O)N[C@@H](C)c1nc(Cc2ccc(F)cc2)no1 | – | 200 µM | > 500 µM
15 | C[C@H](NC(=O)[C@H](Cc1ccc(OP(=O)(O)O)cc1)NC(=O)Cc1cccs1)c1nc(Cc2ccc(C(F)(F)F)cc2)no1 | – | 143 µM | > 500 µM
16 | CC(=O)N[C@@H](Cc1ccc(OP(=O)(O)O)cc1)C(=O)N[C@@H](C)c1nc(Cc2ccc(I)cc2)no1 | – | 18 µM | 472 µM
17 | C[C@H](NC(=O)[C@H](Cc1ccc(OP(=O)(O)O)cc1)NC(=O)Cc1ccc(F)c(F)c1)c1nc(Cc2ccc(C(F)(F)F)cc2)no1 | – | 130 µM | 397 µM
18 | CC(=O)N[C@@H](Cc1ccc(OP(=O)(O)O)cc1)C(=O)N[C@@H](CO)c1nc(Cc2ccc(F)cc2)no1 | – | 132 µM | > 500 µM
19 | CC[C@H](NC(=O)[C@H](Cc1ccc(OP(=O)(O)O)cc1)NC(C)=O)c1nc(Cc2ccc(C(F)(F)F)cc2)no1 | – | 98 µM | > 500 µM
20 | CC(=O)N[C@@H](Cc1ccc(OP(=O)(O)O)cc1)C(=O)N[C@@H](CCC(N)=O)c1nc(Cc2cccc3ccccc23)no1 | – | 135 µM | > 500 µM

Row | SMILES | IC50 [1] | IC50 [2] | IC50 [3]
21 | CC(=O)N[C@@H](Cc1ccc(OP(=O)(O)O)cc1)C(=O)N[C@@H](CO)c1nc(Cc2ccc(Cl)c(Cl)c2)no1 | > 500 µM | 75 µM | > 500 µM
22 | CC(=O)N[C@@H](Cc1ccc(OP(=O)(O)O)cc1)C(=O)N[C@@H](C)c1nc(Cc2ccc(Cl)c(Cl)c2)no1 | > 500 µM | 72 µM | > 500 µM
23 | CC(=O)N[C@@H](Cc1ccc(OP(=O)(O)O)cc1)C(=O)N[C@@H](Cc1c[nH]c2ccccc12)c1nc(Cc2ccc(C(F)(F)F)cc2)no1 | – | 92 µM | > 500 µM
24 | CC(=O)N[C@@H](Cc1ccc(OP(=O)(O)O)cc1)C(=O)N[C@@H](C)c1nc(Cc2ccc(Cl)cc2)no1 | – | 66 µM | > 500 µM
25 | CC(=O)N[C@@H](Cc1ccc(OP(=O)(O)O)cc1)C(=O)N[C@@H](CO)c1nc(Cc2ccc(C(F)(F)F)cc2)no1 | > 500 µM | 282 µM | > 500 µM
26 | CC(=O)N[C@@H](Cc1ccc(OP(=O)(O)O)cc1)C(=O)N[C@@H](C)c1nc(Cc2ccc(C)cc2)no1 | – | 65 µM | > 500 µM
27 | CC(=O)N[C@@H](Cc1ccc(OP(=O)(O)O)cc1)C(=O)N[C@@H](C)c1nc(Cc2ccc3ccccc3c2)no1 | > 500 µM | 64 µM | > 500 µM
28 | CC(=O)N[C@@H](Cc1ccc(OP(=O)(O)O)cc1)C(=O)N[C@@H](CO)c1nc(Cc2ccc3ccccc3c2)no1 | 479 µM | 99 µM | > 500 µM
29 | CC(=O)N[C@@H](Cc1ccc(OP(=O)(O)O)cc1)C(=O)N[C@@H](C)c1nc(Cc2ccc(I)c(Cl)c2)no1 | – | 50 µM | 464 µM
30 | C[C@H](NC(=O)[C@H](Cc1ccc(OP(=O)(O)O)cc1)NC(=O)Cc1ccc2ccccc2c1)c1nc(Cc2ccc(C(F)(F)F)cc2)no1 | – | 49 µM | 302 µM
31 | CC(=O)N[C@@H](Cc1ccc(OP(=O)(O)O)cc1)C(=O)N[C@@H](CCC(N)=O)c1nc(Cc2ccc(Cl)cc2)no1 | – | 205 µM | > 500 µM
32 | CC(=O)N[C@@H](Cc1ccc(OP(=O)(O)O)cc1)C(=O)N[C@@H](CCc1ccccc1)c1nc(Cc2ccc(C(F)(F)F)cc2)no1 | > 500 µM | 95 µM | 323 µM
33 | O=C(Cc1ccccc1)N[C@@H](Cc1ccc(OP(=O)(O)O)cc1)C(=O)N[C@@H](CO)c1nc(Cc2ccc(Cl)c(Cl)c2)no1 | 263 µM | 35 µM | > 500 µM
34 | CC(=O)N[C@@H](Cc1ccc(OP(=O)(O)O)cc1)C(=O)N[C@@H](CCC(N)=O)c1nc(Cc2ccc(Cl)c(Cl)c2)no1 | 441 µM | 206 µM | > 500 µM
35 | CC(=O)N[C@@H](Cc1ccc(OP(=O)(O)O)cc1)C(=O)N[C@@H](C)c1nc(Cc2ccc(Br)cc2)no1 | – | 31 µM | > 500 µM
36 | CC(=O)N[C@@H](Cc1ccc(OP(=O)(O)O)cc1)C(=O)N[C@@H](C)c1nc(Cc2ccc(I)c(Br)c2)no1 | – | 40 µM | > 500 µM
37 | CC(=O)N[C@@H](CC(N)=O)C(=O)N[C@@H](CCC(N)=O)C(=O)N[C@@H](CC(C)C)C(=O)N[C@@H](Cc1ccc(OP(=O)(O)O)cc1)C(=O)N[C@@H](CC(N)=O)C(=O)N[C@@H](CCC(=O)O)C(=O)N[C@@H](CC(C)C)C(=O)N[C@@H](CC(N)=O)C(=O)N[C@@H](CC(C)C)C(=O)NCC(=O)N[C@@H](CCCN=C(N)N)C(=O)N[C@@H](CCCN=C(N)N)C(=O)N[C@@H](CCC(=O)O)C(=O)N[C@@H](CCC(=O)O)C(=O)N[C@@H](Cc1ccc(OP(=O)(O)O)cc1)C(=O)N[C@@H](CC(=O)O)C(=O)N[C@H](C(=O)N[C@@H](CC(C)C)C(=O)N[C@@H](CC(=O)O)C(N)=O)C(C)C | – | 20 µM | –
38 | CC(=O)N[C@@H](Cc1ccc(OP(=O)(O)O)cc1)C(=O)N[C@@H](CCC(N)=O)c1nc(Cc2cccc(Cl)c2)no1 | – | 259 µM | > 500 µM
39 | CC(=O)N[C@@H](Cc1ccc(OP(=O)(O)O)cc1)C(=O)N[C@@H](C)c1nc(Cc2ccc(Br)c(Br)c2)no1 | – | 39 µM | > 500 µM
